Laboratory results published in ChEMBL document CHEMBL1145788, “Synthesis of ethyl 5-phenyl-6-oxa-1-azabicyclo[3.1.0]hexane-2-carboxylate derivatives and evaluation of their antimalarial activities” (J Med Chem, 2003).
≈ marks a conversion by molar mass, not a printed value. Calls of active or inactive are those of the source. The calls are words filed in the database; no cut-off is given here.

Tests used:
[1] = Cytotoxicity against african green monkey kidney fibroblast (vero cell); format: functional, cell-based; settings: Chlorocebus sabaeus
How it was run: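 Vero (African green monkey kidney fibroblast) cytotoxicity run by the colorimetric method of Skehan and co-workers.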

[2] = tested on: Mycobacterium tuberculosis; experiment: Growth inhibitory activity against Mycobacterium tuberculosis H37R; format: functional
How it was run: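 M. tuberculosis H37Ra growth inhibition measured by microplate Alamar Blue assay (MABA); read-out as MIC; isoniazid and kanamycin sulfate run as reference drugs.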

Plasmodium falciparum [3] = experiment: In vitro antimalarial activity against multidrug-resistant Plasmodium falciparum K1; format: functional, organism-based
How it was run: (§1)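 Cultured P. falciparum K1 (multidrug-resistant) tested by microculture radioisotope technique (Desjardins); growth measured as [3H]hypoxanthine uptake; EC50 taken as the concentration giving 50% reduction in parasite growth; chloroquine diphosphate and artemisinin as standards.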

Plasmodium falciparum [4] = experiment: In vitro antimalarial activity against multidrug-resistant Plasmodium falciparum K1; Not active; format: functional, organism-based; how it was run: as §1
Vero = experiment: Cytotoxicity against african green monkey kidney fibroblast (vero cell) at a concentration less than 50 ug/mL; Inactive; format: functional, cell-based; settings: Chlorocebus sabaeus

Row | SMILES | IC50 [1] | MIC [2] | EC50 (Plasmodium falciparum [3]) | IA (Plasmodium falciparum [4]) | IA (Vero)
1 | Cc1c2ccncc2c(C)c2c1[nH]c1ccccc12 [ELLIPTECINE] | 1 µg/mL (≈ 4.06 µM) |  |  |  | 
2 | CCC[C@]1(C(=O)OCC)CC[C@@]2(c3ccccc3)O[N@@]12 | 28.9 µg/mL (≈ 105 µM) | 100 µg/mL (≈ 363 µM) | 21.7 µg/mL (≈ 78.8 µM) |  | 
3 | CCOC(=O)[C@@]1(C)CC[C@@]2(c3ccccc3)O[N@]21 | > 50 µg/mL | 200 µg/mL (≈ 809 µM) | 4.6 µg/mL (≈ 18.6 µM) |  | 
4 | C=CCCC[C@]1(C(=O)OCC)CC[C@@]2(c3ccccc3)O[N@@]12 |  |  | 13.9 µg/mL (≈ 46.1 µM) |  | 
5 | CCOC(=O)[C@]1(C)CC[C@@]2(c3ccccc3)O[N@@]12 | > 50 µg/mL | 200 µg/mL (≈ 809 µM) |  |  | 
6 | CCOC(=O)[C@]1(CCC2OCCO2)CC[C@@]2(c3ccccc3)O[N@@]12 | > 50 µg/mL |  |  | inactive | 
7 | CCOC(=O)[C@@]1(C2C[C@H]2C(=O)OC)CC[C@@]2(c3ccccc3)O[N@]21 (stereo partly specified) | 43.4 µg/mL (≈ 131 µM) | 100 µg/mL (≈ 302 µM) | 15.9 µg/mL (≈ 48 µM) |  | 
8 | CCOC(=O)[C@@]1(CCCc2ccccc2)CC[C@@]2(c3ccccc3)O[N@@]12 |  | 200 µg/mL (≈ 569 µM) | 2.9 µg/mL (≈ 8.25 µM) |  | inactive
9 | CCCCC[C@]1(C(=O)OCC)CC[C@@]2(c3ccccc3)O[N@@]12 |  | 100 µg/mL (≈ 330 µM) | 3.1 µg/mL (≈ 10.2 µM) |  | inactive
10 | CCC[C@@]1(C(=O)OCC)CC[C@@]2(c3ccccc3)O[N@@]12 | > 50 µg/mL | 100 µg/mL (≈ 363 µM) |  |  | 
11 | CCOC(=O)[C@@]1(CCC2OCCO2)CC[C@@]2(c3ccccc3)O[N@@]12 | > 50 µg/mL | 200 µg/mL (≈ 600 µM) | 14.7 µg/mL (≈ 44.1 µM) |  | 
12 | CCCCC[C@@]1(C(=O)OCC)CC[C@@]2(c3ccccc3)O[N@@]12 | > 50 µg/mL | 100 µg/mL (≈ 330 µM) |  | inactive | 
13 | CCOC(=O)[C@@]1(CCC=C(C)C)CC[C@@]2(c3ccccc3)O[N@@]12 |  |  | 21.9 µg/mL (≈ 69.4 µM) |  | 
14 | CCOC(=O)[C@]1(CCCc2ccccc2)CC[C@@]2(c3ccccc3)O[N@@]12 | > 50 µg/mL | 25 µg/mL (≈ 71.1 µM) |  | inactive | 
15 | CCN(CC)CCCC(C)Nc1ccnc2cc(Cl)ccc12.O=P(O)(O)O.O=P(O)(O)O (stereo unspecified) [CHLOROQUINE PHOSPHATE] |  |  | 0.16 µg/mL |  | 
16 | C=CCC[C@]1(C(=O)OCC)CC[C@@]2(c3ccccc3)O[N@@]12 |  |  | 44.2 µg/mL (≈ 154 µM) |  | 
17 | CCCC[C@]1(C(=O)OCC)CC[C@@]2(c3ccccc3)O[N@@]12 |  | 100 µg/mL (≈ 346 µM) | 2.4 µg/mL (≈ 8.29 µM) |  | inactive
18 | C[C@@H]1CC[C@H]2[C@@H](C)C(=O)O[C@@H]3O[C@@]4(C)CC[C@@H]1[C@]32OO4 [ARTEMISININ] |  |  | 0.0011 µg/mL (≈ 0.0039 µM) |  | 
19 | CCOC(=O)[C@]1(C2C[C@H]2C(=O)OC)CC[C@@]2(c3ccccc3)O[N@]21 (stereo partly specified) | > 50 µg/mL | 200 µg/mL (≈ 604 µM) |  | inactive | 
20 | CCCC[C@@]1(C(=O)OCC)CC[C@@]2(c3ccccc3)O[N@@]12 |  | 100 µg/mL (≈ 346 µM) |  | inactive | inactive
21 | NNC(=O)c1ccncc1 [ISONIAZID] |  | 0.05 µg/mL (≈ 0.365 µM) |  |  | 
